Measurements taken from ChEMBL document CHEMBL4184106, “Discovering alkylamide derivatives of bexarotene as new therapeutic agents against triple-negative breast cancer” (Bioorg Med Chem Lett, 2018).
Activity calls are given as the source filed them. No cut-off for these calls is given here.

How the values were obtained:
[1] = test system: MCF7; assay: Induction of apoptosis in human MCF7 cells assessed as ratio of cleaved caspase-8 to beta-actin level at 5 uM by western blot analysis (reference value: 1); type: functional
[2] = test system: MCF7; assay: Inhibition of mammosphere formation in human MCF7 cells assessed as ratio of KLF4 to beta actin level at 5 uM by Western blot analysis (Rvb= 1); type: functional
Procedure, shortened: (§1)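 Post-treatment cell lysates were probed by Western blot for CSC markers, with β-actin as the loading control. Band densitometry was normalized to DMSO-treated samples.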

[3] = test system: MDA-MB-231; assay: Induction of apoptosis in human MDA-MB-231 cells assessed as ratio of cleaved caspase-9 to beta-actin level at 5 uM by western blot analysis (reference value: 1); type: functional
[4] = test system: MCF-10A; assay: Induction of apoptosis in human MCF10A cells assessed as ratio of cleaved caspase-3 to beta-actin level at 5 uM by western blot analysis (reference value: 1); type: cell-based
[5] = test system: BT-549; assay: Effect on beta-catenin translocation in cytosolic fraction of human BT549 cells assessed as ratio of beta-catenin to beta-actin level at 10 uM by Western blot analysis (reference value: 1); type: functional
[6] = test system: BT-549; assay: Inhibition of mammosphere formation in human BT549 cells assessed as ratio of C-Myc to beta actin level at 5 uM by Western blot analysis (Rvb= 1); type: functional
[7] = test system: MCF7; assay: Inhibition of mammosphere formation in human MCF7 cells at 10 uM after 7 days by microscopic method; type: functional, cell-based
Procedure, shortened: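 MCF-7 cells were grown under mammosphere-forming conditions with compound. Spheres 60 μm or larger were counted for quantitation.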

[8] = test system: MCF7; assay: Inhibition of mammosphere formation in human MCF7 cells assessed as ratio of Sox2 to beta actin level at 5 uM by Western blot analysis (Rvb= 1); type: functional; procedure, shortened: as §1
[9] = test system: MDA-MB-231; assay: Effect on beta-catenin translocation in nuclear fraction of human MDA-MB-231 cells assessed as ratio of beta-catenin to beta-actin level at 10 uM by Western blot analysis (reference value: 1); type: functional
[10] = test system: MDA-MB-231; assay: Anti-migratory activity against human MDA-MB-231 cells assessed as reduction in wound closure at 5 uM up to 24 hrs by wound-healing assay; type: functional, cell-based
Procedure, shortened: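 MDA-MB-231 monolayer was scratched to make a wound gap. Cells were treated alongside a DMSO vehicle control, and migration into the gap was imaged at 24 h.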

[11] = test system: MCF7; assay: Inhibition of mammosphere formation in human MCF7 cells assessed as ratio of Oct4A to beta actin level at 5 uM by Western blot analysis (Rvb= 1); type: functional; procedure, shortened: as §1
[12] = test system: MCF7; assay: Inhibition of mammosphere formation in human MCF7 cells assessed as ratio of Nanog to beta actin level at 5 uM by Western blot analysis (Rvb= 1); type: functional; procedure, shortened: as §1
[13] = test system: MCF7; assay: Cytotoxicity against human MCF7 cells assessed as reduction in cell viability at 5 uM by MTT assay; type: functional
[14] = test system: BT-549; assay: Effect on epithelial-mesenchymal transition in human BT549 cells assessed as ratio of E-cadherin to beta-actin level at 5 uM by Western blot analysis (reference value: 1); type: functional
[15] = test system: MDA-MB-231; assay: Inhibition of colony formation in human MDA-MB-231 cells at 10 uM supplemented with fresh medium containing compound every 3 days for 10 days by microscopic method based soft agar colony formation assay; type: functional, cell-based
[16] = test system: BT-549; assay: Induction of apoptosis in nuclear fractions of human BT549 cells assessed as ratio of cleaved PARP to beta-actin level at 5 uM by western blot analysis (reference value: 1)
[17] = test system: MDA-MB-231; assay: Cytotoxicity against human MDA-MB-231 cells assessed as reduction in cell viability by MTT assay; type: functional, cell-based
[18] = test system: MCF7; assay: Induction of apoptosis in human MCF7 cells assessed as ratio of cleaved caspase-9 to beta-actin level at 5 uM by western blot analysis (reference value: 1); type: functional
[19] = test system: MCF7; assay: Induction of apoptosis in human MCF7 cells assessed as ratio of cleaved caspase-3 to beta-actin level at 5 uM by western blot analysis (reference value: 1); type: functional
[20] = test system: MDA-MB-231; assay: Induction of apoptosis in human MDA-MB-231 cells assessed as ratio of cleaved caspase-8 to beta-actin level at 5 uM by western blot analysis (reference value: 1); type: functional
[21] = test system: BT-549; assay: Induction of apoptosis in human BT549 cells assessed as ratio of cleaved caspase-9 to beta-actin level at 5 uM by western blot analysis (reference value: 1); type: functional
[22] = test system: MDA-MB-231; assay: Effect on epithelial-mesenchymal transition in human MDA-MB-231 cells assessed as ratio of slug to beta-actin level at 5 uM by Western blot analysis (reference value: 1); type: functional
[23] = test system: MDA-MB-231; assay: Effect on epithelial-mesenchymal transition in human MDA-MB-231 cells assessed as ratio of vimentin to beta-actin level at 5 uM by Western blot analysis (reference value: 1); type: functional
[24] = test system: MDA-MB-231; assay: Induction of apoptosis in nuclear fractions of human MDA-MB-231 cells assessed as ratio of PARP to beta-actin level at 10 uM by western blot analysis (reference value: 1); type: functional
[25] = test system: BT-549; assay: Induction of apoptosis in human BT549 cells assessed as ratio of cleaved caspase-8 to beta-actin level at 5 uM by western blot analysis (reference value: 1); type: functional
[26] = test system: MCF7; assay: Inhibition of colony formation in human MCF7 cells at 5 uM supplemented with fresh medium containing compound every 3 to 4 days for 7 days by crystal violet staining based adherent cell colony-forming assay; type: functional
Procedure, shortened: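 MCF-7 cells were plated for adherent colony formation and treated for 7 days. Colonies were counted at the end of treatment and normalized to untreated samples.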

[27] = test system: MDA-MB-231; assay: Inhibition of mammosphere formation in human MDA-MB-231 cells assessed as ratio of C-Myc to beta actin level at 5 uM by Western blot analysis (Rvb= 1); type: functional; procedure, shortened: as §1
[28] = test system: MDA-MB-231; assay: Effect on epithelial-mesenchymal transition in human MDA-MB-231 cells assessed as ratio of E-cadherin to beta-actin level at 5 uM by Western blot analysis (reference value: 1); type: functional
[29] = test system: MDA-MB-231; assay: Effect on beta-catenin translocation in cytosolic fraction of human MDA-MB-231 cells assessed as ratio of beta-catenin to beta-actin level at 10 uM by Western blot analysis (reference value: 1); type: functional
[30] = test system: BT-549; assay: Effect on epithelial-mesenchymal transition in human BT549 cells assessed as ratio of slug to beta-actin level at 5 uM by Western blot analysis (reference value: 1); type: functional
[31] = test system: MDA-MB-231; assay: Induction of apoptosis in human MDA-MB-231 cells assessed as ratio of cleaved caspase-3 to beta-actin level at 5 uM by western blot analysis (reference value: 1); type: functional
[32] = test system: MDA-MB-231; assay: Induction of apoptosis in nuclear fractions of human MDA-MB-231 cells assessed as ratio of cleaved PARP to beta-actin level at 10 uM by western blot analysis (reference value: 1); type: functional
[33] = test system: MCF-10A; assay: Induction of apoptosis in human MCF10A cells assessed as ratio of cleaved caspase-8 to beta-actin level at 5 uM by western blot analysis (reference value: 1); type: cell-based
[34] = test system: BT-549; assay: Cytotoxicity against human BT549 cells assessed as reduction in cell viability at 5 uM by MTT assay; type: functional
[35] = test system: MDA-MB-231; assay: Inhibition of mammosphere formation in human MDA-MB-231 cells assessed as ratio of KLF4 to beta actin level at 5 uM by Western blot analysis (Rvb= 1); type: functional; procedure, shortened: as §1
[36] = test system: BT-549; assay: Cytotoxicity against human BT549 cells assessed as reduction in cell viability by MTT assay; type: functional, cell-based
[37] = test system: BT-549; assay: Induction of apoptosis in human BT549 cells assessed as ratio of cleaved caspase-3 to beta-actin level at 5 uM by western blot analysis (reference value: 1); type: functional
[38] = test system: MCF-10A; assay: Cytotoxicity against human MCF10A cells assessed as reduction in cell viability at 5 uM by MTT assay; type: cell-based
[39] = test system: BT-549; assay: Inhibition of mammosphere formation in human BT549 cells assessed as ratio of KLF4 to beta actin level at 5 uM by Western blot analysis (Rvb= 1); type: functional
[40] = test system: MCF-10A; assay: Induction of apoptosis in human MCF10A cells assessed as ratio of cleaved caspase-9 to beta-actin level at 5 uM by western blot analysis (reference value: 1); type: cell-based
[41] = test system: BT-549; assay: Induction of apoptosis in nuclear fractions of human BT549 cells assessed as ratio of PARP to beta-actin level at 10 uM by western blot analysis (reference value: 1); type: functional
[42] = test system: BT-549; assay: Effect on beta-catenin translocation in nuclear fraction of human BT549 cells assessed as ratio of beta-catenin to beta-actin level at 10 uM by Western blot analysis (reference value: 1); type: functional
[43] = test system: MCF7; assay: Inhibition of mammosphere formation in human MCF7 cells assessed as ratio of C-Myc to beta actin level at 5 uM by Western blot analysis (Rvb= 1); type: functional; procedure, shortened: as §1
[44] = test system: MDA-MB-231; assay: Cytotoxicity against human MDA-MB-231 cells assessed as reduction in cell viability at 5 uM by MTT assay; type: functional
[45] = test system: BT-549; assay: Effect on epithelial-mesenchymal transition in human BT549 cells assessed as ratio of vimentin to beta-actin level at 5 uM by Western blot analysis (reference value: 1); type: functional

C=C(c1ccc(C(=O)O)cc1)c1cc2c(cc1C)C(C)(C)CCC2(C)C [BEXAROTENE]
Ratio [1]: 1 | Ratio [2]: 1 | Ratio [3]: 3.2 | Ratio [4]: 0.95 | Ratio [5]: 2.2 | Ratio [6]: 1.4 | inhibition [7]: inactive | Ratio [8]: 0.8 | Ratio [9]: 1.8 | Activity [10]: inactive | Ratio [11]: 1.2 | Ratio [12]: 1 | Activity [13]: inactive | Ratio [14]: 9.2 | inhibition [15]: inactive | Ratio [16]: 1.7 | EC50 [17]: > 56 µM | Ratio [18]: 1.2 | Ratio [19]: 0.9 | Ratio [20]: 3.4 | Ratio [21]: 1.3 | Ratio [22]: 1 | Ratio [23]: 0.4 | Ratio [24]: 0.9 | Ratio [25]: 1.1 | inhibition [26]: inactive | Ratio [27]: 1.2 | Ratio [28]: 10.8 | Ratio [29]: 2.4 | Ratio [30]: 1.3 | Ratio [31]: 2.7 | Ratio [32]: 1.6 | Ratio [33]: 1 | Activity [34]: inactive | Ratio [35]: 1.3 | EC50 [36]: > 56 µM | Ratio [37]: 1.1 | Activity [38]: Non-Toxic | Ratio [39]: 1.2 | Ratio [40]: 1.1 | Ratio [41]: 1.8 | Ratio [42]: 0.7 | Ratio [43]: 1 | Activity [44]: inactive | Ratio [45]: 0.9
